Measured values reported in ChEMBL document CHEMBL3393003, “1,2,3,9b-Tetrahydro-5H-imidazo[2,1-a]isoindol-5-ones as a new class of respiratory syncytial virus (RSV) fusion inhibitors. Part 2: identification of BTA9881 as a preclinical candidate” (Bioorg Med Chem Lett, 2015).
pEC50: −log10 of the molar value. ≈ marks a conversion by molar mass, not a printed value. Each block holds one compound with its values, some of them ahead of it.

What was measured:
[1] = tested on: Respiratory syncytial virus; test: Antiviral activity against respiratory syncytial virus A2 infected in human Hep2 cells assessed as reduction in virus-induced cytopathic effect after 5 days by MTT assay; type: functional, organism-based; conditions: A2, HEp-2, 120 h
Outline: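 HEp2 cells (1.0 × 10⁴/well) infected at low moi (RSV A2 at moi 0.01) and added to serial compound dilutions; incubated 5 days at 37 °C, 5% CO₂. CPE read by MTT (1 mg/ml) metabolism after 2 h incubation.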

[2] = Plasma clearance in Sprague-Dawley rat at 1.1 mg/kg, iv; type: ADME, organism-based; set-up: dose 1.1 mg/kg, route intravenous
[3] = Lipophilicity, log D of the compound at pH 7.4 by chromatography; type: physicochemical; conditions: buffer
Outline: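 Effective logD measured chromatographically on an LC-ABZ column, octanol-saturated mobile phase at pH 7.4.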

[4] = Elimination half life in Sprague-Dawley rat at 20 mg/kg, po; type: ADME, organism-based; set-up: dose 20 mg/kg, route oral; conditions: in vivo, read-out: beta t1/2 (converted)
Outline: (§1)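 Male Sprague Dawley rats, n = 2, oral dose as suspension in hydroxypropylmethylcellulose, in carboxymethylcellulose, or in 0.5% HPMC/0.5% benzyl alcohol/0.4% Tween80. Cmax (µM), T1/2 and F (%) derived from plasma levels.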

[5] = Apparent volume of distribution in Sprague-Dawley rat at 1.1 mg/kg, iv; type: ADME, organism-based; set-up: dose 1.1 mg/kg, route intravenous; conditions: in vivo, read-out: Vz
[6] = Elimination half life in Sprague-Dawley rat at 1.1 mg/kg, iv; type: ADME, organism-based; set-up: dose 1.1 mg/kg, route intravenous; conditions: in vivo, read-out: beta t1/2 (converted)
[7] = Cmax in Sprague-Dawley rat at 20 mg/kg, po; type: ADME, organism-based; set-up: dose 20 mg/kg, route oral; conditions: in vivo; outline: as §1
[8] = tested on: Respiratory syncytial virus; test: Potency shift index, ratio of EC50 for respiratory syncytial virus A2 infected in human Hep2 in presence of 1.5 mg/mL Alpha-1-acid glycoprotein to EC50 for respiratory syncytial virus A2 infected in human Hep2 in absence of Alpha-1-acid glycoprotein; type: functional
[9] = Cytotoxicity against human Hep2 cells assessed as reduction in cell viability after 5 days by MTT assay; type: cell-based, HEp-2
Outline: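 Uninfected HEp2 cells (1.0 × 10⁴/well) exposed to serial compound dilutions for 5 days at 37 °C, 5% CO₂. Viability read by MTT (1 mg/ml) metabolism after 2 h incubation.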

[10] = Kinetic solubility in isotonic phosphate buffer at pH 6.5 by nephelometry; type: physicochemical; conditions: read-out: Kinetic_solubility
Outline: (§2)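 Compound dissolved in DMSO and added to 0.01 M HCl (pH 2) or pH 6.5 isotonic phosphate buffer, 1% final DMSO. Solubility range determined by nephelometry.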

[11] = Oral bioavailability in Sprague-Dawley rat at 20 mg/kg; type: ADME, organism-based; conditions: in vivo; outline: as §1
[12] = Kinetic solubility in 0.01M HCl buffer at pH 2.0 by nephelometry; type: physicochemical; conditions: read-out: Kinetic_solubility; outline: as §2
[13] = tested on: Respiratory syncytial virus; test: Antiviral activity against respiratory syncytial virus B1 infected in human Hep2 cells assessed as reduction in virus-induced cytopathic effect after 5 days by MTT assay; type: functional, organism-based; conditions: B1, HEp-2, 120 h
[14] = tested on: Respiratory syncytial virus; test: Antiviral activity against respiratory syncytial virus Long infected in human Hep2 cells assessed as reduction in virus-induced cytopathic effect after 5 days by MTT assay; type: functional, organism-based; conditions: HEp-2, 120 h
[15] = tested on: Plasma; test: Drug metabolism in orally dosed Sprague-Dawley rat plasma assessed as formation of pyridine N-oxides level; type: ADME, organism-based; conditions: in vivo, po
[16] = Drug metabolism in iv dosed Sprague-Dawley rat urine assessed as formation of pyridine N-oxides level; type: ADME, organism-based; conditions: in vivo
[17] = Elimination half life in Sprague-Dawley rat at 0.9 mg/kg, iv; type: ADME, organism-based; set-up: dose 0.9 mg/kg, route intravenous; conditions: in vivo, read-out: beta t1/2 (converted)
[18] = Oral bioavailability in Sprague-Dawley rat at 19 mg/kg; type: ADME, organism-based; conditions: in vivo; outline: as §1
[19] = Apparent volume of distribution in Sprague-Dawley rat at 0.9 mg/kg, iv; type: ADME, organism-based; set-up: dose 0.9 mg/kg, route intravenous; conditions: in vivo, read-out: Vz
[20] = tested on: Plasma; test: Drug metabolism in iv dosed Sprague-Dawley rat plasma assessed as formation of pyridine N-oxides level; type: ADME, organism-based; conditions: in vivo
[21] = Cmax in Sprague-Dawley rat at 19 mg/kg, po; type: ADME, organism-based; set-up: dose 19 mg/kg, route oral; conditions: in vivo; outline: as §1
[22] = Drug metabolism in orally dosed Sprague-Dawley rat urine assessed as formation of pyridine N-oxides level; type: ADME, organism-based; conditions: in vivo, po
[23] = Plasma clearance in Sprague-Dawley rat at 0.9 mg/kg, iv; type: ADME, organism-based; set-up: dose 0.9 mg/kg, route intravenous
[24] = Elimination half life in Sprague-Dawley rat at 19 mg/kg, po; type: ADME, organism-based; set-up: dose 19 mg/kg, route oral; conditions: in vivo, read-out: beta t1/2 (converted); outline: as §1
[25] = Apparent volume of distribution in Sprague-Dawley rat at 5.1 mg/kg, iv; type: ADME, organism-based; set-up: dose 5.1 mg/kg, route intravenous; conditions: in vivo, read-out: Vz
[26] = Elimination half life in Sprague-Dawley rat at 5.1 mg/kg, iv; type: ADME, organism-based; set-up: dose 5.1 mg/kg, route intravenous; conditions: in vivo, read-out: beta t1/2 (converted)
[27] = Plasma clearance in Sprague-Dawley rat at 5.1 mg/kg, iv; type: ADME, organism-based; set-up: dose 5.1 mg/kg, route intravenous
[28] = Elimination half life in Sprague-Dawley rat at 2 mg/kg, iv; type: ADME, organism-based; set-up: dose 2 mg/kg, route intravenous; conditions: in vivo, read-out: beta t1/2 (converted)
[29] = Apparent volume of distribution in Sprague-Dawley rat at 2 mg/kg, iv; type: ADME, organism-based; set-up: dose 2 mg/kg, route intravenous; conditions: in vivo, read-out: Vz
[30] = Plasma clearance in Sprague-Dawley rat at 2 mg/kg, iv; type: ADME, organism-based; set-up: dose 2 mg/kg, route intravenous
[31] = Cmax in Sprague-Dawley rat at 21 mg/kg, po; type: ADME, organism-based; set-up: dose 21 mg/kg, route oral; conditions: in vivo
Outline: (§3)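 Male Sprague Dawley rats, n = 2, oral dose as suspension with carboxymethylcellulose. Cmax (µM), T1/2 and F (%) derived from plasma levels.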

[32] = Apparent volume of distribution in Sprague-Dawley rat at 2.1 mg/kg, iv; type: ADME, organism-based; set-up: dose 2.1 mg/kg, route intravenous; conditions: in vivo, read-out: Vz
Outline: (§4)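 Male Sprague Dawley rats given one IV dose. 3.1 mg/kg: n = 1, in 40% propylene glycol, 10% ethanol and 0.4% Tween80 in water. 2.1 mg/kg: n = 2, in 20 mM citrate (pH 2.6) with 5% glucose and 10% DMSO. Total clearance, Vz and T1/2 derived from plasma levels.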

[33] = Half life in Sprague-Dawley rat at 21 mg/kg, po; type: ADME, organism-based; set-up: dose 21 mg/kg, route oral; conditions: in vivo; outline: as §3
[34] = Total clearance in Sprague-Dawley rat at 2.1 mg/kg, iv; type: ADME, organism-based; set-up: dose 2.1 mg/kg, route intravenous; conditions: in vivo; outline: as §4
[35] = Oral bioavailability in Sprague-Dawley rat at 21 mg/kg; type: ADME, organism-based; conditions: in vivo; outline: as §3
[36] = Elimination half life in Sprague-Dawley rat at 2.1 mg/kg, iv; type: ADME, organism-based; set-up: dose 2.1 mg/kg, route intravenous; conditions: in vivo, read-out: beta t1/2 (converted); outline: as §4
[37] = tested on: Respiratory syncytial virus; test: Resistance index, ratio of EC50 for drug resistant respiratory syncytial virus Long expressing F protein Q494L mutant to EC50 for wild type Respiratory syncytial virus Long
[38] = tested on: Respiratory syncytial virus; test: Resistance index, ratio of EC50 for drug resistant respiratory syncytial virus B1 expressing F protein L141F mutant to EC50 for wild type Respiratory syncytial virus B1; type: functional
[39] = tested on: Respiratory syncytial virus; test: Resistance index, ratio of EC50 for VP-14637 resistant respiratory syncytial virus Long expressing F protein D489Y mutant to EC50 for wild type Respiratory syncytial virus Long

SMILES: O=C(c1ccco1)N1CCN2C(=O)c3ccncc3C12c1ccc(Cl)cc1 (racemic)
- pEC50 [1]: 6.92
- clearance [2]: 79 mL/min/kg
- chromatographic logD [3]: 2.8
- half-life [4]: 2.8 h
- Vd [5]: 8.7 L/kg
- half-life [6]: 2.4 h
- Cmax [7]: 0.44 µM
- Ratio EC50 [8]: 3.6
- CC50 at 120 h [9]: > 19000 nM
- solubility kinetic [10]: > 100 µg/mL
- bioavailability [11]: 21%
- solubility kinetic [12]: 50 µg/mL (≈ 132 µM)
- pEC50 [13]: 6.77
- pEC50 [14]: 6.43

SMILES: O=c1n(Cc2nc3ccccc3n2CCCCO)c2cnccc2n1C1CC1
- Ratio EC50 [37]: 10
- Ratio EC50 [38]: >345
- Ratio EC50 [39]: >20000

SMILES: Cc1ccc(CCCO)c(NCc2ccc3nc(NCCCN4CCOCC4)n(Cc4nc(C)ccc4O)c3c2)c1
- Ratio EC50 [37]: 11.5
- Ratio EC50 [38]: >3333
- Ratio EC50 [39]: >10000

Second part, led by results:

- Drug metabolism [15]: metabolite_detected
- Drug metabolism [16]: metabolite_detected
- half-life [17]: 5.6 h
- bioavailability [18]: 38%
- Vd [19]: 1.9 L/kg
- Drug metabolism [20]: metabolite_detected
- Cmax [21]: 3.6 µM
- Drug metabolism [22]: metabolite_detected
- clearance [23]: 4 mL/min/kg
- half-life [24]: 7.1 h
SMILES: Cn1cc(C(=O)N2CCN3C(=O)c4ccncc4C32c2ccc(Cl)cc2)c(C(F)(F)F)n1 (racemic)
- pEC50 [1]: 7.51
- Ratio EC50 [8]: 4.3
- CC50 at 120 h [9]: > 16000 nM

- chromatographic logD [3]: 2.7
- Vd [25]: 3.8 L/kg
- bioavailability [18]: 75%
- half-life [26]: 11 h
- Cmax [21]: 8.8 µM
- solubility kinetic [10]: 25 µg/mL (≈ 61.2 µM)
- clearance [27]: 4.3 mL/min/kg
- solubility kinetic [12]: > 100 µg/mL
- half-life [24]: 9.3 h
SMILES: O=C(c1ccc(F)nc1)N1CCN2C(=O)c3ccncc3[C@]12c1ccc(Cl)cc1
- pEC50 [1]: 7.12
- pEC50 [13]: 6.54
- pEC50 [14]: 6.89

- half-life [28]: > 24 h
- Vd [29]: 6 L/kg
- clearance [30]: 2.7 mL/min/kg
SMILES: O=C(c1ccc(F)cc1)N1CCN2C(=O)c3ccncc3C12c1ccc(Cl)cc1 (racemic)
- Ratio EC50 [8]: 7.2

- Drug metabolism [15]: metabolite_detected
- Drug metabolism [16]: metabolite_detected
- Drug metabolism [20]: metabolite_detected
- Drug metabolism [22]: metabolite_detected
SMILES: O=C(c1ccc(F)nc1)N1CCN2C(=O)c3ccncc3C12c1ccc(Cl)cc1 (racemic)
- pEC50 [1]: 7.03
- Ratio EC50 [8]: 1.8
- CC50 at 120 h [9]: > 48000 nM

- Cmax [31]: 2.5 µM
- Vd [32]: 1.2 L/kg
- half-life [33]: 20 h
- clearance [34]: 7.9 mL/min/kg
- bioavailability [35]: 85%
- half-life [36]: 1.7 h
SMILES: O=C(c1ccc(F)nc1)N1CCN2C(=O)c3cc[n+]([O-])cc3C12c1ccc(Cl)cc1 (racemic)
- pEC50 [1]: 6.82
- CC50 at 120 h [9]: > 17000 nM
